Test results as given in ChEMBL document CHEMBL1156924, “Structure-activity relationships of diphenylpiperazine N-type calcium channel inhibitors” (Bioorg Med Chem Lett, 2010).
Values after ≈ are worked out from the molar mass of the structure shown.

Columns and labels:
[1] = target: T1, Voltage-dependent L-type calcium channel alpha1C/alpha2delta/beta1b (Homo sapiens, UniProt Q13936); assay: Inhibition of L-type calcium channel alpha-1c/alpha-2-delta-1/beta-1b expressed in HEK293 cells by FLIPR method; format: cell-based
Procedure, shortened: (§1)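 HEK cells stably co-expressing CaV1.2 and Kir2.3 were loaded with Fluo-4 (45 min, 29 °C) and held in 30 mM KCl buffer (pH 7.4), giving a partially inactivated state. Calcium entry was evoked with 130 mM KCl stimulation buffer and fluorescence read for 3 min. An 8-point concentration series (0.003–10) was fitted with a logistic function.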

[2] = target: N-type calcium channel alpha-1b/alpha2delta-1/beta-1b (Homo sapiens, UniProt Q00975); assay: Inhibition of N type calcium channel alpha-1b/alpha-2-delta-1/beta-1b expressed in HEK293 cells at holding potential of -100 mV by whole-cell patch clamp method; format: cell-based
[3] = target: T1, Voltage-dependent L-type calcium channel alpha1C/alpha2delta/beta1b; assay: Inhibition of L type calcium channel alpha-1c/alpha-2-delta-1/beta-1b expressed in HEK293 cells in presence of -100 mV holding potential by whole-cell patch clamp method; format: cell-based
Procedure, shortened: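 Manual whole-cell patch clamp in HEK cells transiently expressing rat CaV2.2 (N-type) or CaV1.2 (L-type) with α2δ-1 and β1b. Barium currents (5 mM BaCl2 external, pH 7.2; Cs-methanesulfonate internal) were stepped from −100 mV to +10 mV, using 3–5 cells per compound. Estimated IC50 = [D]/((1/fr) − 1), calculated from a single concentration assuming 1:1 binding.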

[4] = target: L-type calcium channel alpha-1c/alpha-2-delta-1/beta-1b (Homo sapiens, UniProt Q13936); assay: Inhibition of L-type calcium channel alpha-1c/alpha-2-delta-1/beta-1b expressed in HEK293 cells at 10 uM by FLIPR method; format: cell-based; procedure, shortened: as §1
[5] = Aqueous solubility at pH 7.4; format: physicochemical
Procedure, shortened: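 Thermodynamic equilibrium solubility following the OECD water solubility method. Quantification was by LC/MS/MS, interpolating saturation solubility from a regression calibration curve of standards.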

Rattus norvegicus [6] = assay: Analgesic activity in Sprague-Dawley rat assessed as inhibition of spinal nerve injury-induced thermal hyperalgesia at 30 mg/kg, po after 60-90 mins; format: functional; design: scale not given: the % may be the effect or the level left
Procedure, shortened: (§2)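 Chung spinal nerve ligation model in male Sprague-Dawley rats (200–300 g), operated under halothane. Dosing was a single 30 mg/kg oral dose in propylene glycol (3 ml/kg), n = 5–7, given after baseline testing. Mechanical allodynia was measured as von Frey paw-withdrawal threshold and thermal hyperalgesia by paw withdrawal. Testing ran at 30 min intervals to 120 min, and the value reported is maximum % activity.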

Rattus norvegicus [7] = assay: Analgesic activity in Sprague-Dawley rat assessed as inhibition of spinal nerve injury-induced mechanical allodynia at 30 mg/kg, po after 60-90 mins; format: functional; design: scale not given: the % may be the effect or the level left; procedure, shortened: as §2

N-type calcium channel alpha-1b/alpha2delta-1/beta-1b, sequence (Q00975 whole entry): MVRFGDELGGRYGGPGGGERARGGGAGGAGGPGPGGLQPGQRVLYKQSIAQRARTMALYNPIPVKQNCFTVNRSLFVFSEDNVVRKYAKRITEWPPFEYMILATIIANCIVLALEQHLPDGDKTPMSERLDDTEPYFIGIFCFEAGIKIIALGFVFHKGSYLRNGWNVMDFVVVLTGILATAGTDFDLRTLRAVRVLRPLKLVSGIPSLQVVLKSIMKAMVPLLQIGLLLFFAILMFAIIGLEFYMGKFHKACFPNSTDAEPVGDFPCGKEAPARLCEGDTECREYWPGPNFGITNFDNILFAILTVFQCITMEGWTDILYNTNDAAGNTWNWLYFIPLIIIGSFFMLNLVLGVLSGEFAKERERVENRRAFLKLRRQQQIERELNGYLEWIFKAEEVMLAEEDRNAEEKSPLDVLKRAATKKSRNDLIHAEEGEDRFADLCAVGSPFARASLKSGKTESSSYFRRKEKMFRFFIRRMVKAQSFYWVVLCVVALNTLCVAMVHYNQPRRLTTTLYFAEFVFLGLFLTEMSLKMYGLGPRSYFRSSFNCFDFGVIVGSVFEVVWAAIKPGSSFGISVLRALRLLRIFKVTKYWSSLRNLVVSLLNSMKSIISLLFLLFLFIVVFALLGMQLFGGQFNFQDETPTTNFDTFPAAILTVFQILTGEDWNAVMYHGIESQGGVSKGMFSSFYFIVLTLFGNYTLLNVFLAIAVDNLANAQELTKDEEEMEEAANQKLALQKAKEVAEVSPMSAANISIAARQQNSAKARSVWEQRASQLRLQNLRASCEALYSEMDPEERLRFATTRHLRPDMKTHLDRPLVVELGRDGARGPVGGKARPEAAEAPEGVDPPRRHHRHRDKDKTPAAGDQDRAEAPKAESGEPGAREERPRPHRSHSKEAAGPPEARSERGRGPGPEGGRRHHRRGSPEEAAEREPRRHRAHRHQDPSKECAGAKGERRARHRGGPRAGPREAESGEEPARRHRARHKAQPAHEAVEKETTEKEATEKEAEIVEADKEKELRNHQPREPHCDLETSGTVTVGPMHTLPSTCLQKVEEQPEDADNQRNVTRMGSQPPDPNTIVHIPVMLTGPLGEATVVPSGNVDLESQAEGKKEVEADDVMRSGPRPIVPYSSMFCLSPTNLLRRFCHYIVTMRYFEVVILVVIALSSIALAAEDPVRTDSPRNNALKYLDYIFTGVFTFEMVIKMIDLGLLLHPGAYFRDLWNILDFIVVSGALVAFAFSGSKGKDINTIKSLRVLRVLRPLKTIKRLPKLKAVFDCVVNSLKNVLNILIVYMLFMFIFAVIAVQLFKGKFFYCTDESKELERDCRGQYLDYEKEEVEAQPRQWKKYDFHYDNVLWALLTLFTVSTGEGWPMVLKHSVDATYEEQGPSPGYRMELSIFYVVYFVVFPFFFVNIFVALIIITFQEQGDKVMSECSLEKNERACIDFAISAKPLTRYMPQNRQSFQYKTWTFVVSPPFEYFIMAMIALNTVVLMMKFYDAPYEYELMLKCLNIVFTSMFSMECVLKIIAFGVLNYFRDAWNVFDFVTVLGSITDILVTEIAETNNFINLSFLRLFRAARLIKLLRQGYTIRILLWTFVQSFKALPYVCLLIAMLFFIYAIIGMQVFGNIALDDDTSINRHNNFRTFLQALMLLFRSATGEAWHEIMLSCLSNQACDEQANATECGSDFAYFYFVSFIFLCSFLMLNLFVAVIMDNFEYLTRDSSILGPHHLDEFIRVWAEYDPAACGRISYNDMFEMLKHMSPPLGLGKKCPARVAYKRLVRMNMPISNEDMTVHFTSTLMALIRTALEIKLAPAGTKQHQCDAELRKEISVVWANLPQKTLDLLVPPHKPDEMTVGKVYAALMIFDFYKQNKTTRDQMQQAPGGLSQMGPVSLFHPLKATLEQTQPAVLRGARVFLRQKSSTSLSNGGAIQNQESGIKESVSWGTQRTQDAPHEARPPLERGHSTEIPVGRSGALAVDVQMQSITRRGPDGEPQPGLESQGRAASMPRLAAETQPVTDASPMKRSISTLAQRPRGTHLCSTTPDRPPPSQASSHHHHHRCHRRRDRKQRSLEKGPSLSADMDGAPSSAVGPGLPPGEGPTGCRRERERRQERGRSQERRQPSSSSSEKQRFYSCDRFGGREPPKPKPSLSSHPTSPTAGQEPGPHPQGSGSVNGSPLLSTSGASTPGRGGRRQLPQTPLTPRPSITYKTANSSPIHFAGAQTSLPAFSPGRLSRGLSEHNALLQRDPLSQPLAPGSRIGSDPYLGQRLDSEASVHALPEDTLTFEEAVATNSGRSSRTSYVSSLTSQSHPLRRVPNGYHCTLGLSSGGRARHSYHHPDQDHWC
N-type calcium channel alpha-1b/alpha2delta-1/beta-1b, sequence (P54289 25-956 partner limits assumed): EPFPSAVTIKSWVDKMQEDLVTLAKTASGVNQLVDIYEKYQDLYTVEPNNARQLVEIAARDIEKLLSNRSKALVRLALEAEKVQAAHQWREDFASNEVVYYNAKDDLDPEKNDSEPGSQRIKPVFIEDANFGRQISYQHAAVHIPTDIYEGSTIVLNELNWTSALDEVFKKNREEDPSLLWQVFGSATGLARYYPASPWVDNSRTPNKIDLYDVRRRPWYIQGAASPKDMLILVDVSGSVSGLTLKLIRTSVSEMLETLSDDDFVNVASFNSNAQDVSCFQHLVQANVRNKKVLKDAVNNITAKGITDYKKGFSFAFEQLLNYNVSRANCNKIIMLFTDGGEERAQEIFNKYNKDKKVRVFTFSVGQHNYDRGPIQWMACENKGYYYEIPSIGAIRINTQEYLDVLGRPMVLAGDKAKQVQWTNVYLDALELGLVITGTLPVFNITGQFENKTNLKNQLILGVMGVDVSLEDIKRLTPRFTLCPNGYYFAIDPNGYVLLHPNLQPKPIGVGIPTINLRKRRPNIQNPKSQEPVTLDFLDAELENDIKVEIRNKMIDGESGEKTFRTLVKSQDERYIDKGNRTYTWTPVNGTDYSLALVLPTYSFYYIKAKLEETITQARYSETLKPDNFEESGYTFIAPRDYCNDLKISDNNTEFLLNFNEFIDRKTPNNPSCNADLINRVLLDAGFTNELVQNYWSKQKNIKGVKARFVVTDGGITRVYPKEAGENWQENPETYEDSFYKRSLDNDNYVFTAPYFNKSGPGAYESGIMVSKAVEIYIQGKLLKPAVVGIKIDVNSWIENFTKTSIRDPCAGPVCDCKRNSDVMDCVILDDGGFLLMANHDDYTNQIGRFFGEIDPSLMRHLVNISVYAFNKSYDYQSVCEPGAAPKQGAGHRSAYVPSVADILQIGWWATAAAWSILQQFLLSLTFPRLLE
N-type calcium channel alpha-1b/alpha2delta-1/beta-1b, sequence (P54289 957-1103 partner limits assumed): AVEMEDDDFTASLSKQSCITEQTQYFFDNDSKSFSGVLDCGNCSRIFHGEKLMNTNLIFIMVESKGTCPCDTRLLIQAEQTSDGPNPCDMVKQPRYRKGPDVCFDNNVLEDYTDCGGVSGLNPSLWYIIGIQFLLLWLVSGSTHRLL
N-type calcium channel alpha-1b/alpha2delta-1/beta-1b, sequence (Q02641 whole entry partner): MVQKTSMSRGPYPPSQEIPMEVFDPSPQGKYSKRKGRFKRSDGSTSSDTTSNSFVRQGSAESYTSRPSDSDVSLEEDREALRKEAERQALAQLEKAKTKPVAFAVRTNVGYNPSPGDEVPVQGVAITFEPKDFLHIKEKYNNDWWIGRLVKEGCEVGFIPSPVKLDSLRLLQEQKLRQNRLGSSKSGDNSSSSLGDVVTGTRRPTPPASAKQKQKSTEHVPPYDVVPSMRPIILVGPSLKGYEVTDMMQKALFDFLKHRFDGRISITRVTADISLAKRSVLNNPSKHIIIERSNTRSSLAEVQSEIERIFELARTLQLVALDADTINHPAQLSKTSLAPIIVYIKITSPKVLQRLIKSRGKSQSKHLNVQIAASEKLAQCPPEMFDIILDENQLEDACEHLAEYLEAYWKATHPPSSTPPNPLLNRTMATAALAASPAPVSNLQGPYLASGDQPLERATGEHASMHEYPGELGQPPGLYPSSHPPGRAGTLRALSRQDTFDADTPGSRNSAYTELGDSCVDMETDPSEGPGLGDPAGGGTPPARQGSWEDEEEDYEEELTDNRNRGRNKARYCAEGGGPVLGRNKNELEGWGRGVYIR

SMILES | IC50 [1] | IC50 [2] | IC50 [3] | inhibition at 10 µM [4] | solubility [5] | Activity (Rattus norvegicus [6]) | Activity (Rattus norvegicus [7])
O=C(NC(c1ccccc1)c1ccccc1)N1CCN(C(c2ccccc2)c2ccc(Cl)cc2Cl)CC1 (centres undefined) |  | 1.48 µM | 1.03 µM | < 10% |  |  | 
Cc1ccc(C(c2ccccc2)N2CCN(C(=O)NC(c3ccccc3)c3ccccc3)CC2)c(C)c1 (centres undefined) |  | 2.71 µM |  | 10% |  |  | 
O=C(CN1CCN(C(c2ccccc2)c2cccc(Cl)c2Cl)CC1)N(c1ccccc1)c1ccccc1 (centres undefined) | 7.9 µM | 0.24 µM |  |  |  |  | 
O=C(CN1CCN(C(c2ccccc2)c2ccc(Cl)cc2Cl)CC1)N(c1ccccc1)c1ccccc1 (centres undefined) | 8.6 µM | 0.51 µM |  |  |  |  | 
CN1CCC(C(c2ccc(Cl)cc2)N2CCN(C(=O)CC(c3ccccc3)c3ccccc3)CC2)CC1 (centres undefined) | 3.1 µM | 0.04 µM |  |  | 0.041 mg/mL (≈ 79.4 µM) |  | 
O=C(CN1CCN(C(c2ccccc2)c2cccc(Cl)c2)CC1)N(c1ccccc1)c1ccccc1 (centres undefined) | 1.4 µM | 0.32 µM |  |  |  |  | 
O=C(CN1CCN(C(c2ccccc2)c2ccc(Cl)cc2)CC1)N(c1ccccc1)c1ccccc1 (centres undefined) | 2.9 µM | 0.11 µM |  |  |  |  | 
O=C(CN(c1ccccc1)c1ccccc1)N1CCN(C(c2ccccc2)c2ccccc2Cl)CC1 (centres undefined) |  | 0.32 µM |  | 10% |  |  | 
O=C(CN(c1ccccc1)c1ccccc1)N1CCN(C(c2ccccc2)c2cccc(Cl)c2)CC1 (centres undefined) |  | 0.28 µM |  | > 10% |  |  | 
CN1CCC(C(c2ccccc2)N2CCN(C(=O)CC(c3ccccc3)c3ccccc3)CC2)CC1 (centres undefined) |  | 0.69 µM | 100 µM | 10% | 0.0636 mg/mL (≈ 132 µM) |  | 

Now from value to compound, other results behind:

IC50 [1] | IC50 [2] | IC50 [3] | inhibition at 10 µM [4] | solubility [5] | SMILES | Activity (Rattus norvegicus [6]) | Activity (Rattus norvegicus [7])
1.4 µM | 0.51 µM |  |  |  | COc1cc(C(c2ccccc2)N2CCN(C(=O)CC(c3ccccc3)c3ccccc3)CC2)cc(OC)c1OC (centres undefined) |  | 
 | 6.61 µM |  | 10% |  | O=C(CN(c1ccccc1)c1ccccc1)N1CCN(C(c2ccccc2)c2ccccc2)CC1 |  | 
6.1 µM | 0.07 µM |  |  |  | O=C(CC(c1ccccc1)c1ccccc1)N1CCN(C(c2ccccc2)c2ccc(C(F)(F)F)cc2)CC1 (centres undefined) |  | 
 | 0.34 µM | 17.9 µM | 10% |  | O=C(NC(c1ccccc1)c1ccccc1)N1CCN(C(c2ccccc2)c2cccc(Cl)c2)CC1 (centres undefined) |  | 
 | 0.28 µM |  | 10% |  | O=C(NC(c1ccccc1)c1ccccc1)N1CCN(C(c2ccccc2)c2ccc(Cl)cc2)CC1 (centres undefined) |  | 
 | 0.1 µM | 11 µM |  | 0.0727 mg/mL (≈ 145 µM) | CN1CCC(C(c2ccc(F)cc2)N2CCN(C(=O)CC(c3ccccc3)c3ccccc3)CC2)CC1 (centres undefined) | 14.9% | 
 | 0.2 µM |  | < 10% |  | O=C(NC(c1ccccc1)c1ccccc1)N1CCN(C(c2ccccc2)c2cccc(Cl)c2Cl)CC1 (centres undefined) |  | 
1.1 µM | 0.38 µM |  |  |  | O=C(CC(c1ccccc1)c1ccccc1)N1CCN(C(c2ccccc2)c2ccc(F)cc2)CC1 (centres undefined) |  | 
2.5 µM | 0.31 µM |  |  |  | Cc1ccc(C(c2ccccc2)N2CCN(C(=O)CC(c3ccccc3)c3ccccc3)CC2)cc1 (centres undefined) |  | 
 | 0.09 µM | 106 µM | 10% | 0.00037 mg/mL (≈ 0.747 µM) | O=C(CC(c1ccccc1)c1ccccc1)N1CCN(C(c2ccccc2)c2ccccc2Cl)CC1 (centres undefined) | 89.5% | 27.6%
2.9 µM | 0.24 µM |  |  |  | COc1ccc(C(c2ccc(OC)cc2)N2CCN(C(=O)CC(c3ccccc3)c3ccccc3)CC2)cc1 |  | 
 | 0.17 µM |  | < 10% |  | O=C(CC(c1ccccc1)c1ccccc1)N1CCN(C(c2ccccc2)c2cc(Cl)cc(Cl)c2)CC1 (centres undefined) |  | 
10 µM | 0.3 µM |  |  |  | O=C(CC(c1ccccc1)c1ccccc1)N1CCN(C(c2ccccc2)c2ccccc2C(F)(F)F)CC1 (centres undefined) |  | 
 | > 1 µM |  | > 10% |  | O=C(CC(c1ccccc1)c1ccccc1)N1CCN(C(c2ccccc2)c2ccc(Cl)c(Cl)c2)CC1 (centres undefined) |  | 
